Calls of active or inactive are those of the source. The calls are words filed in the database; no cut-off is given here.
What was measured:
K562 [1] = assay: The efficacy in reverting MDR was evaluated on human erythroleukemia K-562 cell line; format: functional
Outline: (§1)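 Doxorubicin-resistant and sensitive K 562 cells in exponential growth were used in pH 7.25 HEPES buffer at 37 °C in quartz cuvettes. Pirarubicin uptake was followed as the fall in fluorescence at 590 nm (ex 480 nm). Steady-state nuclear pirarubicin was measured across a range of inhibitor concentrations. α = (CnRi − CnRo)/(CnS − CnRo); αmax is the maximal α, and [i]0.5 is the concentration giving α = 0.5 (mean ± SEM).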

Cavia porcellus [2] = organism: Cavia porcellus; assay: Decrease in developed tension of the left atrium of guinea pig expressed as the negative inotropy.; format: functional, Cardiac atrium; design: concentration or dose not given beside the values
Outline: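 Isolated guinea pig left atrium, electrically driven at 1 Hz. Read-out is the fall in developed tension at 5 × 10^-5 M, given as percent change from control (n = 5-6).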

Cavia porcellus [3] = organism: Cavia porcellus; assay: Decrease in atrial rate of the right atrium of guinea pig expressed as the negative chronotropy.; design: concentration or dose not given beside the values
K562 [4] = assay: Percentage of the dead cells of K-562 cells was determined for the compound; format: ADME, cell-based; details: human
Outline: (§2)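 Doxorubicin-resistant K 562 cells were exposed to compound at 1 µM, and viability was scored by trypan blue exclusion. Dead cells above 20% counted as toxic.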

Cavia porcellus [5] = organism: Cavia porcellus; assay: Percent inhibition of calcium-induced contraction on K+ depolarized guinea pig aortic strip.; format: functional, Aorta; design: concentration or dose not given beside the values
Cavia porcellus [6] = organism: Cavia porcellus; assay: Potency expressed as EC30 for the negative chronotropic activity.; format: functional
K562 [7] = assay: Potency that causes a half maximal increase in nuclear concentration of pirarubicin.; format: functional, Homo sapiens
Cavia porcellus [8] = organism: Cavia porcellus; assay: Potency expressed as EC50 for the negative inotropic activity.; format: functional
Cavia porcellus [9] = organism: Cavia porcellus; assay: Potency expressed as IC50 for the vasorelaxant activity; 'i' means inactive.; format: functional
K562 [10] = assay: percentage of the dead cells of K-562 cells was determined for the concentration of 1 uM of the compound.; format: ADME, cell-based; details: human, k562, 1 µM; outline: as §2
Cavia porcellus [11] = organism: Cavia porcellus; assay: Potency expressed as EC30 for the negative chronotropic activity; 'i' means Inactive; format: functional
K562 [12] = assay: The efficacy in reverting MDR was evaluated on erythroleukemia K-562 cell line.; format: functional, Homo sapiens; outline: as §1
Cavia porcellus [13] = organism: Cavia porcellus; assay: Potency expressed as EC50 for the negative inotropic activity; 'i' means Inactive; format: functional

SMILES	Alpha max (K562 [1])	Activity (Cavia porcellus [2]) [%]	Activity (Cavia porcellus [3]) [%]	Dead cells (K562 [4]) [%]	Activity (Cavia porcellus [5]) [%]	EC30 (Cavia porcellus [6]) [nM]	Potency (K562 [7]) [nM]	EC50 (Cavia porcellus [8]) [nM]	IC50 (Cavia porcellus [9])	Dead cells (K562 [10]) [%]	EC30 (Cavia porcellus [11])	Alpha max (K562 [12])	EC50 (Cavia porcellus [13])
COc1ccc(C(C#N)(CCCNC2c3ccccc3CCc3ccccc32)C(C)C)cc1OC.Cl (centres undefined)	0.8	70	86	10	24	210	300	680	Inactive	–	–	–	–
Cl.N#CC(CCCNCC(c1ccccc1)c1ccccc1)(c1ccccc1)c1ccccc1	–	75	82	–	19	1160	–	2150	Inactive	40	–	–	–
COc1ccc(C(C#N)(CCCNCC(c2ccccc2)c2ccccc2)C(C)C)cc1OC.Cl (centres undefined)	0.7	89	74	5	37	540	250	830	Inactive	–	–	–	–
COc1ccc(C(C#N)(CC#CCNCc2c3ccccc3cc3ccccc23)C(C)C)cc1OC.Cl (centres undefined)	–	74	34	–	12	–	2000	1040	Inactive	15	inactive	0.7	–
COc1ccc(C(C#N)(CCCNC2c3ccccc3-c3ccccc32)C(C)C)cc1OC.Cl (centres undefined)	0.8	33	74	0	46	650	250	–	Inactive	–	–	–	Not Active
CN(CCCC(C#N)(c1ccccc1)c1ccccc1)C1c2ccccc2-c2ccccc21.Cl	0.9	55	9	3	5	–	3000	900	Inactive	–	inactive	–	–
COc1ccc(C(C#N)(CCCNCc2cc3ccccc3c3ccccc23)C(C)C)cc1OC.Cl (centres undefined)	–	65	43	–	19	–	–	1130	Inactive	100	inactive	–	–
COc1ccc(C(C#N)(CC#CCN(C)C23CC4CC(CC(C4)C2)C3)C(C)C)cc1OC.Cl (centres undefined)	0.8	66	89	0	33	370	800	2910	Inactive	–	–	–	–
Cl.N#CC(CCCNC(c1ccccc1)c1ccccc1)(c1ccccc1)c1ccccc1	–	94	28	–	15	–	2000	380	Inactive	2	inactive	0.5	–
COc1ccc(C(C#N)(CC#CCNCc2cc3ccccc3c3ccccc23)C(C)C)cc1OC.Cl (centres undefined)	–	88	31	–	10	–	500	1290	Inactive	20	inactive	0.5	–
COc1ccc(C(C#N)(CC#CCN(C)CC2c3ccccc3-c3ccccc32)C(C)C)cc1OC.Cl (centres undefined)	–	78	25	30	12	–	–	1110	Inactive	–	inactive	–	–
C=CCNc1nc(NCC=C)nc(N2CCC(NCC#CCC(C#N)(c3ccc(OC)c(OC)c3)C(C)C)CC2)n1.Cl (centres undefined)	–	67	81	–	16	800	200	1890	Inactive	0	–	0.9	–
COc1ccc(C(C#N)(CC#CCN(C)C2c3ccccc3-c3ccccc32)C(C)C)cc1OC.Cl (centres undefined)	0.9	71	24	0	6	–	500	350	Inactive	–	inactive	–	–
COc1ccc(C(C#N)(CC#CCNC2c3ccccc3-c3ccccc32)C(C)C)cc1OC.Cl (centres undefined)	0.7	77	84	10	42	8250	1500	1100	Inactive	–	–	–	–
Cl.N#CC(CCCNC1c2ccccc2-c2ccccc21)(c1ccccc1)c1ccccc1	0.8	67	57	0	37	310	300	1810	Inactive	–	–	–	–
COc1ccc(C(C#N)(CCCNCC2c3ccccc3-c3ccccc32)C(C)C)cc1OC.Cl (centres undefined)	–	71	68	100	26	2240	–	470	Inactive	–	–	–	–
COc1ccc(C(C#N)(CCCNCc2c3ccccc3cc3ccccc23)C(C)C)cc1OC.Cl (centres undefined)	–	55	65	–	29	860	50	1110	Inactive	3	–	0.7	–
COc1ccc(C(C#N)(CCCN(C)C2c3ccccc3-c3ccccc32)C(C)C)cc1OC.Cl (centres undefined)	0.8	36	26	0	15	–	1000	–	Inactive	–	inactive	–	Not Active
COc1ccc(C(C#N)(CC#CCN(C)Cc2c3ccccc3cc3ccccc23)C(C)C)cc1OC.Cl (centres undefined)	–	65	39	–	46	–	–	630	Inactive	30	inactive	–	–
COc1ccc(C(C#N)(CC#CCNC(c2ccccc2)c2ccccc2)C(C)C)cc1OC.Cl (centres undefined)	0.6	69	24	6	23	–	500	1540	Inactive	–	inactive	–	–
CN(CCCC(C#N)(c1ccccc1)c1ccccc1)Cc1c2ccccc2cc2ccccc12.Cl	–	70	22	–	10	–	2100	890	Inactive	0	inactive	0.8	–
Cl.N#CC(CCCNCc1cc2ccccc2c2ccccc12)(c1ccccc1)c1ccccc1	–	61	38	–	3	–	–	2110	Inactive	100	inactive	–	–
Cl.N#CC(CCCNC1c2ccccc2CCc2ccccc21)(c1ccccc1)c1ccccc1	0.5	80	5	3	5	–	500	640	Inactive	–	inactive	–	–
COc1ccc(C(C#N)(CCCNC(c2ccccc2)c2ccccc2)C(C)C)cc1OC.Cl (centres undefined)	0.7	73	81	5	32	690	250	660	Inactive	–	–	–	–
COc1ccc(C(C#N)(CCCN(C)CC2c3ccccc3-c3ccccc32)C(C)C)cc1OC.Cl (centres undefined)	0.5	75	31	3	11	–	2200	1010	Inactive	–	inactive	–	–
COc1ccc(C(C#N)(CCCN(C)CC23CC4CC(CC(C4)C2)C3)C(C)C)cc1OC.Cl (centres undefined)	0.65	68	72	1	39	700	1400	1170	Inactive	–	–	–	–
COc1ccc(CCN(C)CCCC(C#N)(c2ccc(OC)c(OC)c2)C(C)C)cc1OC (centres undefined) [VERAPAMIL]	–	84	94	–	95	70	–	610	–	0	–	0.7	–

Reference: ChEMBL document CHEMBL1132206, “Design, synthesis, and in vitro activity of catamphiphilic reverters of multidrug resistance: discovery of a selective, highly efficacious chemosensitizer with potency in the nanomolar range” (J Med Chem, 1999)
